Source: PubChem (several laboratories)
Cardio protect = cardioprotection against H2O2-induced cell death, primary screen, uHTS, H9c2 cells, ATPLite luminescence; H9c2 cardiomyocytes, H2O2 injury protection, 2 h; protection from H2O2 cell death, % at 20 µM; 360,000 compounds, 0.63% hits; AID 588492, 2011;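 active = compounds giving at least 50% protection of heart cells from peroxide-induced death in the single-dose screen, raw or plate-pattern-corrected value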
JMJD2C inh = inhibitors of GASC-1 histone demethylase, primary screen, biochemical, fluorescence, DELFIA europium | Lysine-specific demethylase 4C (Homo sapiens), Q9H3R0 | GST-JMJD2C(1-420) H3K9me3 demethylation | inhibition, % at 2.35 µM | 330,000 compounds, 0.069% hits;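 active = more than half of a compound's replicate wells show inhibition beyond 50%, single wells judged on their own value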;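 note: signal counts dimethyl H3K9 product captured on neutravidin plate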
p-CIP stab down = p/CIP-EGFP fusion destabilizers, primary screen, fluorescence, F442A cells | 290,000 compounds, 0.01% hits | AID 1984, 2009 | decrease of EGFP signal, % at 10 µM | 16 h;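 active = EGFP signal decrease of at least 30% at 10 µM or well 3 SD below plate mean, unless failing retest; inactive = the rest, including hits failing retest or dose response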
CTSL1 counter = Fasciola hepatica cathepsin L1 inhibitors, primary screen, counter-screen for PFM18AAP inhibitor project, biochemical, QFRET, fluorogenic peptide substrate | AID 1906, 2009 | 300,000 compounds, 0.49% hits | inhibition, % at 5.96 µM | recombinant F. hepatica cathepsin L1, Z-Leu-Arg-MCA fluorescence;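 active = inhibition above the mean of all tested compounds plus 3 SD, set per screening campaign, cut at about 17% in these data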
PP5 primary = PP5 phosphatase inhibitors, primary screen, biochemical, fluorescence; purified PP5c, OMFP substrate fluorescence; inhibition, % at 6.7 µM; 320,000 compounds, 0.18% hits; AID 1987, 2009;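 active = inhibition above the campaign's mean inhibition across all tested compounds plus 3 SD, cut at about 9.5% in these data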
Target sequence (P53041 whole entry, looked up): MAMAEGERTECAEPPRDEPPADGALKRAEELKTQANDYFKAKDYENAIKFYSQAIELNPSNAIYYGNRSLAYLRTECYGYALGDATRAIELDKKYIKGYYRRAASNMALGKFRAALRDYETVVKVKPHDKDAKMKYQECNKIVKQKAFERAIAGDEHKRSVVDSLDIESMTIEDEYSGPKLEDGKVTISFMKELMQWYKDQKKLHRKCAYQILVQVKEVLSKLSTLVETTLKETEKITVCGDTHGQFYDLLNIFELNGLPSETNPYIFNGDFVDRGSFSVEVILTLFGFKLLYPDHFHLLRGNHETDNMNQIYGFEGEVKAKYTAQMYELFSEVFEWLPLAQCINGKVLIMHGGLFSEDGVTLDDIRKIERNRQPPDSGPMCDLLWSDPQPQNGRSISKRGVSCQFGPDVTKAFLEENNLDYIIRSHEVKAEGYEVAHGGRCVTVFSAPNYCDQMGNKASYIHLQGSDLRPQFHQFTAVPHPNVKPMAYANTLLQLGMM
T cruzi inh = inhibitors of intracellular T. cruzi growth, primary screen, luminescence, NIH3T3 host cells. T. cruzi beta-gal in NIH3T3, 90 h. inhibition, % (no concentration beside the values). 300,000 compounds, 1.4% hits. AID 1885, 2009;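 active = mean inhibition across valid replicates above about 55%, limit read from the data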;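 note: signal also drops with host cell toxicity which is not excluded here; higher percent means less beta-gal luminescence so fewer parasites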
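compound dosing = single 50 nL compound addition per well in DMSO | material = NIH/3T3 host cells with β-galactosidase reporter T. cruzi | input = 5,000 host fibroblasts per well | timing = ≥90 h infection period, 3 h prior cell attachment | read-out basis = percent inhibition of parasite-derived β-gal signal | detection = GalScreen β-gal luminescence, detergent lysis, 60 min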
Large screens that a line does not name were inactive. Most compounds without a hit are left out; they make up all but 2.4% or so of the library.

COc1ccc(CNc2nc3ccccc3n2CCN2CCCCC2)cc1	none
Cc1nc(NCCc2cnc[nH]2)c2oc3ccccc3c2n1	T cruzi inh 71
O=C(CN1CC(c2ccccc2)CC1=O)N/N=C/c1cc(Br)ccc1O (stereo not drawn)	Cardio protect 57.0
CCCCN(CCCC)CCn1cnc2c([nH]c3ccc(OC)cc32)c1=O	CTSL1 counter 107
CC(=O)c1cc2ccc(O)cc2oc1=O	none
O=C(Nc1ccc2c(c1)[nH]c(=O)c1ccccc12)C(F)(F)F	Cardio protect 64.3 (no result: JMJD2C inh, p-CIP stab down, CTSL1 counter, PP5 primary, T cruzi inh)
COCCn1c(C)cc(C(=O)COc2ccc(N(C)S(=O)(=O)c3ccc(C)cc3)cc2)c1C	none (no result: p-CIP stab down, CTSL1 counter, T cruzi inh)
CCOc1cc(C(=O)N[C@@H](C)C(=O)N2CCC3(CC2)NCCc2[nH]cnc23)cc(OCC)c1OCC	none
Cc1ccc2c(c1)Oc1ccc(NC(=O)CCl)cc1C(=O)N2	CTSL1 counter 52
CC(C)(C)c1cc(CCC(=O)NNC(=S)NC(=O)c2ccccc2)cc(C(C)(C)C)c1O	T cruzi inh 59.4
CCCCCN(C(=O)CCC(=O)OCC(=O)c1cccc(OC)c1)c1c(N)n(CCCC)c(=O)[nH]c1=O	JMJD2C inh 59
CCOC(=O)c1c(NC(=O)COC(=O)c2ccc(Cl)nc2)sc(C(=O)N(C)C)c1C	none (no result: p-CIP stab down)
CCN1CCCc2cc(CN(CCN3CCOCC3)C(=S)Nc3ccccc3C)ccc21	none
CC(=O)c1ccc(OCCCC(=O)Nc2cccc(S(=O)(=O)N3CCCCC3)c2)cc1	none (no result: p-CIP stab down, CTSL1 counter, T cruzi inh)
COC(=O)c1cc2c(n1S(=O)(=O)c1ccc(C)cc1)C(=O)C(=O)c1[nH]cc(C(=O)OCc3ccccc3)c1-2	none (no result: JMJD2C inh, p-CIP stab down, CTSL1 counter, PP5 primary, T cruzi inh)
N#C/C(=C\c1ccc(N2CCOCC2)o1)C(=O)NC1CCCCC1	none
CCCn1c(=O)c(C(=O)NCCc2ccc(Cl)cc2)c(O)c2ccccc21	Cardio protect 53.6 (no result: CTSL1 counter, PP5 primary)
Cc1ccc(-c2cc(-c3ccc4c(c3)OCO4)c(C#N)c(N)n2)o1	none
N#C/C(=C/c1ccc(N2CCCCC2)o1)c1cccc(F)c1	T cruzi inh 55.6
CCC(C)Nc1ncnc2c1cnn2Cc1ccc(Cl)cc1 (stereo not drawn)	Cardio protect 88.7
C=CCc1ccccc1OCC(=O)N/N=C/c1ccc(OC(C)=O)cc1OC(C)=O	Cardio protect 73
CCn1c(=O)c(C(=O)NCc2ccc(Cl)cc2)c(O)c2ccccc21	none (no result: CTSL1 counter, PP5 primary)
Cc1cc(C)c(C)c(S(=O)(=O)N2CCN(C(=O)c3cc(=O)[nH]c4ccccc34)CC2)c1C	Cardio protect 79 (no result: T cruzi inh)
COc1ccccc1N1CCN(Cc2cnc3ccc(Cl)cn23)CC1	none (no result: CTSL1 counter, PP5 primary)
O=C(Nc1nc(-c2cc3ccccc3o2)cs1)c1ccc(S(=O)(=O)N2CCCC2)cc1	T cruzi inh 65.5
Cc1ccc(N2CC(C(=O)OCc3nnc(-c4ccccc4)o3)CC2=O)cc1 (stereo not drawn)	none (no result: p-CIP stab down)
CC(=O)N(CCC(c1ccco1)C(C)C)Cc1ccc(Cl)cc1 (stereo not drawn)	none
Cc1ccc2c(c1)-n1c(nc3cc(Cl)ccc3c1=O)C(Cc1ccccc1)NC2=O (stereo not drawn)	none (no result: Cardio protect, p-CIP stab down, CTSL1 counter, PP5 primary, T cruzi inh)
CSc1nnc(NC(=O)c2cc3ccccc3oc2=O)s1	Cardio protect 55.3
CC(C)Cn1c(N)c(C(=O)COC(=O)c2cccn2C)c(=O)n(C)c1=O	none (no result: p-CIP stab down, CTSL1 counter, PP5 primary, T cruzi inh)
CCc1ccccc1S(=O)(=O)c1c(C)cc(C)nc1Cl	none
O=C(Nc1nc(-c2ccc(S(=O)(=O)N3CCCCCC3)cc2)cs1)c1cccs1	T cruzi inh 70.3
CCN(CC)S(=O)(=O)c1cc([N+](=O)[O-])ccc1NNC(=O)Nc1ccc(Cl)c(Cl)c1	T cruzi inh 60
CC(=O)Nc1ccc(OCC(O)Cn2c3ccccc3c3ccccc32)c(C)c1 (stereo not drawn)	T cruzi inh 55.8
O=C(N/N=C\c1ccccn1)C1COc2cc3ccccc3cc2O1 (stereo not drawn)	Cardio protect 86.4 (no result: T cruzi inh)
COC(=O)[C@]1(Cc2ccccc2)N[C@H](CN(C)S(=O)(=O)c2ccc(-c3ccccc3)cc2)[C@@H]2C(=O)N(Cc3ccccc3)C(=O)[C@@H]21	none (no result: p-CIP stab down, CTSL1 counter, PP5 primary, T cruzi inh)
O=C(COC(=O)c1ccc2c(c1)OCO2)Nc1nc(-c2ccccc2)cs1	none
O=C(N/N=C/c1ccccn1)c1cccs1	Cardio protect 56.5
COc1ccc(-c2cc(CNC(=O)CCl)on2)cc1	CTSL1 counter 22.2
CCNC(=O)C1CCCN(C(=O)c2cccc(C#N)c2)CC1 (stereo not drawn)	none (no result: JMJD2C inh, p-CIP stab down, CTSL1 counter, PP5 primary, T cruzi inh)
O=c1[nH]c(CN2CCN(C/C=C/c3ccccc3)CC2)nc2ccccc12	T cruzi inh 72.1
O=C(CN(C(=O)CCC(=O)Nc1nccs1)c1ccccc1F)NCCc1ccccc1	none
COc1ccc(/C=N/NC(=O)c2ccccc2Cl)cc1CSc1nc2ccccc2s1	none
Clc1ccc(CN(Cc2ccccc2)C(c2cccs2)c2nnnn2C2CCCC2)cc1 (stereo not drawn)	none
CN=C1NC(C)(C)C2CCC(C)(CC2)S1	none (no result: JMJD2C inh, p-CIP stab down, CTSL1 counter, PP5 primary, T cruzi inh)
CN(C)C(=O)CSc1nnc2sc3ccccc3n12	none
Cc1nc(N/N=C/c2ccccn2)sc1C	none (no result: Cardio protect, T cruzi inh)
O=C(NC(=S)Nc1ccccc1N1CCCC1)c1ccco1	CTSL1 counter 21
CN1C(=O)CC(N2CCC(c3nc4ccccc4s3)CC2)C1=O (stereo not drawn)	CTSL1 counter 19
CC1CN(Cc2c(O)ccc3c2oc(=O)c2ccccc23)CC(C)O1 (stereo not drawn)	JMJD2C inh 54
COc1ccc(-c2csc(NC(=O)c3ccccc3NS(=O)(=O)c3ccc(F)c(F)c3)n2)cc1	PP5 primary 11.7
Cc1ccc(C)c(N2CCN(C(=O)c3ccc4nc(-c5ccco5)c(-c5ccco5)nc4c3)CC2)c1	none
Fc1ccc(N2CCN(C3=Nc4cccc5cccc3c45)CC2)cc1	T cruzi inh 64.0
c1ccc(CN2CCN(C3=Nc4cccc5cccc3c45)CC2)cc1	none (no result: CTSL1 counter, PP5 primary)
CCN(CC(=O)Nc1cc(S(=O)(=O)N2CCOCC2)ccc1C)Cc1ccccc1	none (no result: p-CIP stab down)
O=C(NC(=S)Nc1ccccc1N1CCCC1)c1ccccc1Br	CTSL1 counter 23
CCc1ccccc1OCC(=O)Nc1nc(-c2cccnc2)cs1	PP5 primary 10.1, T cruzi inh 77.9
